Data on 3 compounds can be found in ChEMBL document CHEMBL4364340, “Discovery of N-(1-Acryloylazetidin-3-yl)-2-(1H-indol-1-yl)acetamides as Covalent Inhibitors of KRASG12C” (ACS Med Chem Lett, 2019).

Each structure is given as a SMILES string.

One data set concerns GTPase KRas (Homo sapiens), P01116 [G12C]. Put plainly: Inhibition of KRAS G12C mutant (unknown origin) at 10 uM incubated for 0.02 hrs in presence of GDP by rapidfire mass spectrometry analysis relative to control.
Chain of GTPase KRas (Homo sapiens), P01116 [G12C] (P01116 whole entry G12C): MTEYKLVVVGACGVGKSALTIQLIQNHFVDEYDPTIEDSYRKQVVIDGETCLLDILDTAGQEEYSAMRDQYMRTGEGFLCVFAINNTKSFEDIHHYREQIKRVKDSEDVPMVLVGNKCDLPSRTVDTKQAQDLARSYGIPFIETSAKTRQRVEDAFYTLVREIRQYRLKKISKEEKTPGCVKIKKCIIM
Settings: not given
An outline of the steps:
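Intact-protein mass spectrometry of covalent adduct formation at Cys12 of GDP-bound KRASG12C. Test compound at 10 μM, with read-outs at 0.02, 0.2, 2 and 20 h. Values are the relative % of protein bound, measured directly under pseudo-first-order conditions. Earlier incubations in the paper used 2 μM protein.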
`C=CC(=O)N1CC(NC(=O)Cn2c(C)c(C(=O)N3CCc4c(cccc4OC)C3)c3cc(Br)ccc32)C1`: the inhibition is 14%.

On to `C=CC(=O)N1CC(NC(=O)Cn2c(C3CC3)c(C(=O)N3CCc4c(cccc4OC)C3)c3cc(Br)ccc32)C1`, for which the inhibition is 35%.

`C=CC(=O)N1CC(NC(=O)Cn2c(C)c(C(=O)N3CCc4c(cccc4OC)C3)c3cc(Cl)cc(C)c32)C1`: the inhibition is 40%.

In another data set the target is GTPase KRas (Homo sapiens, UniProt P01116, G12C). Put plainly: Inhibition of KRAS G12C mutant in human MIAPaCa2 cells assessed as reduction in EGF-induced ERK1/2 phosphorylation incubated for 4 hrs followed by EGF addition by luminescence based assay. It is filed as cell-based.
Chain of GTPase KRas (P01116 whole entry G12C): as above
Settings: not given
In the case of `C=CC(=O)N1CC(NC(=O)Cn2c(C)c(C(=O)N3CCc4c(cccc4OC)C3)c3cc(Br)ccc32)C1`, the half-maximal inhibitory concentration (IC50) came out at 1680 nM.

`C=CC(=O)N1CC(NC(=O)Cn2c(C3CC3)c(C(=O)N3CCc4c(cccc4OC)C3)c3cc(Br)ccc32)C1`: the IC50 came out at 604 nM.

For the next data set, the system named is GTPase KRas (Homo sapiens), P01116 [G12C]. Description: Inhibition of KRAS G12C mutant (unknown origin) assessed as pseudo first order rate constant incubated for 0.02 to 20 hrs in presence of GDP by rapidfire mass spectrometry analysis.
Settings: not given
Put shortly: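 GDP-bound KRASG12C (2 μM) with 10 μM compound. Intact-protein MS measures covalent adduct at Cys12 after 0.02, 0.2, 2 and 20 h. Conversions between 10% and 90% are converted to kobs/[I] (M–1 s–1) under pseudo-first-order kinetics.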
With `C=CC(=O)N1CC(NC(=O)Cn2c(C)c(C(=O)N3CCc4c(cccc4OC)C3)c3cc(Br)ccc32)C1`, the K is 256 M⁻¹ s⁻¹.

With `C=CC(=O)N1CC(NC(=O)Cn2c(C3CC3)c(C(=O)N3CCc4c(cccc4OC)C3)c3cc(Br)ccc32)C1`, the K stood at 549 M⁻¹ s⁻¹.

As for `C=CC(=O)N1CC(NC(=O)Cn2c(C)c(C(=O)N3CCc4c(cccc4OC)C3)c3cc(Cl)cc(C)c32)C1`, the K came out at 583 M⁻¹ s⁻¹.

Test system in a further data set: not listed separately
Put plainly: Half life of compound in phosphate buffer at pH 7.4 in presence of GSH by LC/MS analysis. The data set is classed as physicochemical. The following applies: phosphate buffer with GSH. Put shortly:
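Intrinsic thiol reactivity toward 5 mM glutathione. Half-life is taken from the rate at which parent compound disappears.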
Consider `C=CC(=O)N1CC(NC(=O)Cn2c(C)c(C(=O)N3CCc4c(cccc4OC)C3)c3cc(Br)ccc32)C1`, for which the half-life worked out at 1.67 h.

With `C=CC(=O)N1CC(NC(=O)Cn2c(C3CC3)c(C(=O)N3CCc4c(cccc4OC)C3)c3cc(Br)ccc32)C1`, the half-life came to 1.67 h.

For `C=CC(=O)N1CC(NC(=O)Cn2c(C)c(C(=O)N3CCc4c(cccc4OC)C3)c3cc(Cl)cc(C)c32)C1`, the half-life was 1.67 h.

Another data set has as its system GTPase KRas (Homo sapiens), P01116 [G12C]. Put plainly: Inhibition of KRAS G12C mutant (unknown origin) at 10 uM incubated for 2 hrs in presence of GDP by rapidfire mass spectrometry analysis relative to control.
Settings: not given
An outline of the steps:
(§1)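 GDP-bound KRASG12C (2 μM) incubated with 10 μM compound. Intact-protein mass spectrometry quantifies relative % covalent adduct at Cys12 at the stated time point.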
Take `C=CC(=O)N1CC(NC(=O)Cn2c(C)c(C(=O)N3CCc4c(cccc4OC)C3)c3cc(Br)ccc32)C1`: the inhibition came out at 100%.

Take `C=CC(=O)N1CC(NC(=O)Cn2c(C3CC3)c(C(=O)N3CCc4c(cccc4OC)C3)c3cc(Br)ccc32)C1`: the inhibition worked out at 100%.

Turning to `C=CC(=O)N1CC(NC(=O)Cn2c(C)c(C(=O)N3CCc4c(cccc4OC)C3)c3cc(Cl)cc(C)c32)C1`, the inhibition was found to be 100%.

For another data set the test system is unchanged. Description: Inhibition of KRAS G12C mutant (unknown origin) at 10 uM incubated for 20 hrs in presence of GDP by rapidfire mass spectrometry analysis relative to control.
Settings: not given
Put shortly:
as §1
Take `C=CC(=O)N1CC(NC(=O)Cn2c(C)c(C(=O)N3CCc4c(cccc4OC)C3)c3cc(Br)ccc32)C1`: the inhibition amounted to 100%.

For `C=CC(=O)N1CC(NC(=O)Cn2c(C)c(C(=O)N3CCc4c(cccc4OC)C3)c3cc(Cl)cc(C)c32)C1`, the inhibition was 100%.

The next data set shares this test system. Put plainly: Inhibition of KRAS G12C mutant (unknown origin) at 10 uM incubated for 0.2 hrs in presence of GDP by rapidfire mass spectrometry analysis relative to control.
Settings: not given
An outline of the steps:
as §1
Turning to `C=CC(=O)N1CC(NC(=O)Cn2c(C)c(C(=O)N3CCc4c(cccc4OC)C3)c3cc(Br)ccc32)C1`, the inhibition came to 91%.

For the compound `C=CC(=O)N1CC(NC(=O)Cn2c(C3CC3)c(C(=O)N3CCc4c(cccc4OC)C3)c3cc(Br)ccc32)C1`, the inhibition came to 90%.

With `C=CC(=O)N1CC(NC(=O)Cn2c(C)c(C(=O)N3CCc4c(cccc4OC)C3)c3cc(Cl)cc(C)c32)C1`, the inhibition came out at 85%.

As a reminder, the inhibition is how much of the control response was suppressed. As usually defined, the IC50 is the concentration needed to halve the response being measured. Broadly, the half-life is the time in which the quantity being followed falls by half.
